Data published in ChEMBL document CHEMBL3994609, “Model-Based Discovery of Synthetic Agonists for the Zn2+-Sensing G-Protein-Coupled Receptor 39 (GPR39) Reveals Novel Biological Functions” (J Med Chem, 2017).
Activity calls are given as the source filed them. The calls are words filed in the database; no cut-off is given here.

Key:
[1] = biological target: T1, G-protein coupled receptor 39 (Mus musculus, UniProt Q5U431); test: Agonist activity at mouse GPR39 expressed in HEK293 cells co-expressing Galphaq assessed as myo-[2-3H]inositol phosphate accumulation measured after 75 mins by scintillation proximity assay; type: functional, cell-based
T1 sequence (Q5U431 whole entry): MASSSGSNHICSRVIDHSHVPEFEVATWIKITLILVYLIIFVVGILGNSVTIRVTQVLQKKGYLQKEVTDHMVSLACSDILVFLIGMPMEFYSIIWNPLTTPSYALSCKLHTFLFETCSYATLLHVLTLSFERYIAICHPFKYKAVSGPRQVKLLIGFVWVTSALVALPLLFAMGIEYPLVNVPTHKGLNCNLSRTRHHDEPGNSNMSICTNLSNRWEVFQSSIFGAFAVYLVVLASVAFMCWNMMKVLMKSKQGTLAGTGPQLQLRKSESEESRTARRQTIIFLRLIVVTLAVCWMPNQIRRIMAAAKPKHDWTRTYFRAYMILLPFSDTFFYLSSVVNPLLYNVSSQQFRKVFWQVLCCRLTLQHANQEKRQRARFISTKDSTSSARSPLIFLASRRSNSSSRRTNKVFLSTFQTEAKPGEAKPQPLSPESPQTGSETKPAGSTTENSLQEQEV

[2] = biological target: T2, G-protein coupled receptor 39 (Homo sapiens) (UniProt O43194); test: Agonist activity at GPR39 (unknown origin) expressed in COS7 cells co-expressing Galphas assessed as increase in intracellular cAMP level measured after 30 mins by chemiluminescence assay; type: functional, cell-based
T2 sequence (whole entry): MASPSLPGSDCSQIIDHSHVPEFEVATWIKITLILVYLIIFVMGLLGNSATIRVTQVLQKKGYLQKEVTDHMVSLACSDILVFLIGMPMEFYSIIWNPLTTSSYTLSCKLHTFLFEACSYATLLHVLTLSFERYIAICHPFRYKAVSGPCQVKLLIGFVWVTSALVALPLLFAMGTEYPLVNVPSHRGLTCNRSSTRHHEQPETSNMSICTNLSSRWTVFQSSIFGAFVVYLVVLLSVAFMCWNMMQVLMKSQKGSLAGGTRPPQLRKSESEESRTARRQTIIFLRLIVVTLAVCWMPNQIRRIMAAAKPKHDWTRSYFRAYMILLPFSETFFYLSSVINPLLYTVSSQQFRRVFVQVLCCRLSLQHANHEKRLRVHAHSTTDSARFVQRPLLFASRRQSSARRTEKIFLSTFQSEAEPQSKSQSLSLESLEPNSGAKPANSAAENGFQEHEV

[3] = biological target: Growth hormone secretagogue receptor type 1 (Homo sapiens) (UniProt Q92847); test: Agonist activity at human ghrelin receptor ([…]) assessed as myo-[2-3H]inositol phosphate accumulation measured after 75 mins by scintillation proximity assay; type: functional
[4] = Intrinsic clearance in human liver microsomes assessed per mg protein at 3 uM measured after 45 mins by LC-MS/MS analysis; type: ADME, microsome; conditions: read-out: CLH
[5] = Half life in human liver microsomes at 3 uM measured by LC-MS/MS analysis; type: ADME, microsome
Plasma = test: Drug uptake in mouse plasma at 30 to 60 mg/kg, po administered via gavage measured after 30 to 240 mins by LC-MS/MS analysis; type: ADME, organism-based; conditions: in vivo
Summary of the method: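 Mice dosed orally at 30 mg/kg and 60 mg/kg; plasma compound concentration followed from 30 to 240 min.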

[6] = biological target: C-C chemokine receptor type 5 (Macaca mulatta) (UniProt P61813); test: Agonist activity at full length rhesus monkey CCR5 assessed as myo-[2-3H]inositol phosphate accumulation measured after 75 mins by scintillation proximity assay; type: functional
[7] = biological target: Motilin receptor (Homo sapiens) (UniProt O43193); test: Agonist activity at human motilin receptor (412 residues) assessed as myo-[2-3H]inositol phosphate accumulation in presence of 10 uM Zn2+ measured after 75 mins by scintillation proximity assay; type: functional
[8] = biological target: Neuromedin-U receptor 2 (Homo sapiens) (UniProt Q9GZQ4); test: Agonist activity at human NMU2 receptor assessed as myo-[2-3H]inositol phosphate accumulation in presence of 10 uM Zn2+ measured after 75 mins by scintillation proximity assay; type: functional
[9] = biological target: C-C chemokine receptor type 5 (Macaca mulatta) (UniProt P61813); test: Agonist activity at full length monkey CCR5 assessed as myo-[2-3H]inositol phosphate accumulation in presence of 10 uM Zn2+ measured after 75 mins by scintillation proximity assay; type: functional
[10] = biological target: T3, G-protein coupled receptor 39 (Mus musculus) (UniProt Q5U431); test: Agonist activity at GPR39 in primary gastric mucosal cells isolated from C57BL/6 mouse assessed as inhibition of isoproterenol-induced ghrelin secretion at 1 uM in presence of 10 uM of Zn2+ and somatostatin receptor antagonist BIM-23627 measured after 4 hrs by ELISA
T3 sequence (whole entry): T1 sequence (Q5U431 whole entry)
Summary of the method: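 Primary gastric mucosal cell cultures from mice, incubated the day after preparation with ligands at 1 μM with 10 μM Zn2+ (with or without a somatostatin receptor antagonist) in triplicate for 4 h. Acyl-ghrelin in supernatant measured by ELISA, expressed as percent of medium-alone cells; n=5–7; unpaired t-test with Welch's correction versus vehicle.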

[11] = biological target: T3, G-protein coupled receptor 39 (Mus musculus); test: Agonist activity at GPR39 in primary gastric mucosal cells isolated from C57BL/6 mouse assessed as inhibition of basal ghrelin secretion at 1 uM in presence of 10 uM of Zn2+ measured after 4 hrs by ELISA relative to basal level

Chain of Growth hormone secretagogue receptor type 1 (Homo sapiens) (Q92847 whole entry): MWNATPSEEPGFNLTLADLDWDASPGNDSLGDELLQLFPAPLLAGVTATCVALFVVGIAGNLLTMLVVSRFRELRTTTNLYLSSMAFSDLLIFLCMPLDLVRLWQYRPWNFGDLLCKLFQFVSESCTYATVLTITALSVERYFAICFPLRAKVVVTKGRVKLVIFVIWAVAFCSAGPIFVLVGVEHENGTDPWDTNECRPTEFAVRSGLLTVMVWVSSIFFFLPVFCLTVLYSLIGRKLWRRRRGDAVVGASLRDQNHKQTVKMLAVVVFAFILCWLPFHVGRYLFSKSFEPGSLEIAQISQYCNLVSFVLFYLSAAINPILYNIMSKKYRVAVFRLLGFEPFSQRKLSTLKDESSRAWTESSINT
Chain of Neuromedin-U receptor 2 (Homo sapiens) (Q9GZQ4 whole entry): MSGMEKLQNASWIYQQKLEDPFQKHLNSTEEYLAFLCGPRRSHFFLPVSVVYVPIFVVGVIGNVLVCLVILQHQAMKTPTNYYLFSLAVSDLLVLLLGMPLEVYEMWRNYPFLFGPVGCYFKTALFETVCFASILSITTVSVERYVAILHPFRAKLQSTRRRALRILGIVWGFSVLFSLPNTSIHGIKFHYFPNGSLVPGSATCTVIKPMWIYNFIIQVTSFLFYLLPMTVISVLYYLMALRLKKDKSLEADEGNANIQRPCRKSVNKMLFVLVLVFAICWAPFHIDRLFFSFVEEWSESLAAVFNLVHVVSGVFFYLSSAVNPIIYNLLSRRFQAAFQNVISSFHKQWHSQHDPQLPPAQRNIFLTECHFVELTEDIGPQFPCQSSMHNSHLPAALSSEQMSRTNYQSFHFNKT
Chain of Motilin receptor (Homo sapiens) (O43193 whole entry): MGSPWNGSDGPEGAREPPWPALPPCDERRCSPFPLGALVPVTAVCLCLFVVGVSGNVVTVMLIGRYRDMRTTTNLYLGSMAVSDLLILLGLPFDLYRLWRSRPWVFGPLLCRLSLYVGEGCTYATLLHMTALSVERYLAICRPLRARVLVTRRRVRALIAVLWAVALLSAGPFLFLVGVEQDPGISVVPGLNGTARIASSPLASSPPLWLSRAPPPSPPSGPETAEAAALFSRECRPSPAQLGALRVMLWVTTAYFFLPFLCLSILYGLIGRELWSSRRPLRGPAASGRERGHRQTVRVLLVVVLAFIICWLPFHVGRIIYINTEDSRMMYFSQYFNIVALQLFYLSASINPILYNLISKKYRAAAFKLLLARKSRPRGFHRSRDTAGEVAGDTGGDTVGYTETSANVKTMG

EC50 [1]: 180 nM | Activity [2]: inactive | Activity [3]: inactive | microsomal CLint at 3 µM [4]: 23.7 µL/min/mg | half-life at 3 µM [5]: 58 min | Drug uptake (Plasma): Active | Activity [6]: inactive | Activity [7]: inactive | Activity [8]: inactive | Activity [9]: inactive | inhibition [10]: inactive | inhibition [11]: 79%
SMILES: Cc1nn(-c2ncnc3nc[nH]c23)c2c1C(c1ccc(F)cc1Cl)CC(=O)N2 (configuration not stated)
